Data published in ChEMBL document CHEMBL4665773, “Structure activity relationship exploration of 5-hydroxy-2-(3-phenylpropyl)chromones as a unique 5-HT receptor antagonist scaffold” (Bioorg Med Chem Lett, 2020).

Assays:
[1] = molecular target: T1, 5-hydroxytryptamine receptor 2B (Homo sapiens, UniProt P41595); test: Antagonist activity at 5HT2B receptor (unknown origin) by radioligand binding assay
[2] = molecular target: T2, 5-hydroxytryptamine receptor 2C (Homo sapiens) (UniProt P28335); test: Antagonist activity at 5HT2C receptor (unknown origin) 10 uM by radioligand binding assay relative to control
T2 sequence (whole entry): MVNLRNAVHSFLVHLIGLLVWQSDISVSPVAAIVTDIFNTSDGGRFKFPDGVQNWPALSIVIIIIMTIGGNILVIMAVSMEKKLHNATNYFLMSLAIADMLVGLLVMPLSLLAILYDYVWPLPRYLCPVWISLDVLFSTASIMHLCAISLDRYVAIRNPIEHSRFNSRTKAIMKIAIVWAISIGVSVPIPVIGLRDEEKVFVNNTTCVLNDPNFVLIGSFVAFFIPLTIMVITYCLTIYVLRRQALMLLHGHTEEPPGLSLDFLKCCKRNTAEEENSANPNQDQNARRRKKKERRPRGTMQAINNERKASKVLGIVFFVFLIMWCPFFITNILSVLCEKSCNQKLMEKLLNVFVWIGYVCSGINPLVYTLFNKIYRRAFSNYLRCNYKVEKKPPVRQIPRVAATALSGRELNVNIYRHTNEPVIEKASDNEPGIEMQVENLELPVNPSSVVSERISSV

[3] = molecular target: 5-hydroxytryptamine receptor 2A (Homo sapiens) (UniProt P28223); test: Antagonist activity at 5HT2A receptor (unknown origin) at 10 uM by radioligand binding assay relative to control
5-hydroxytryptamine receptor 2A (Homo sapiens), sequence (P28223 whole entry): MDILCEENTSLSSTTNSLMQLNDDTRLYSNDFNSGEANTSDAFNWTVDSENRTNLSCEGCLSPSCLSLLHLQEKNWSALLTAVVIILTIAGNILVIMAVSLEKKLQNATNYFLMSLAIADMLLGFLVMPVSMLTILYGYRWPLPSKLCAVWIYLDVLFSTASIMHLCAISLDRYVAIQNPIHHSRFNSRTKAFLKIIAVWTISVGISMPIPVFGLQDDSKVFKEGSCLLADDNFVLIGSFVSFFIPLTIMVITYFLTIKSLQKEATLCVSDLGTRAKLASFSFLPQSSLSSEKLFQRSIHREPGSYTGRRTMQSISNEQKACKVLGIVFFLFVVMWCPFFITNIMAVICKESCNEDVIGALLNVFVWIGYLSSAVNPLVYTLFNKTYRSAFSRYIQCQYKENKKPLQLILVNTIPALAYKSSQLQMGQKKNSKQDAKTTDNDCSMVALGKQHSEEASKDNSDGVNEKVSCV

[4] = molecular target: T1, 5-hydroxytryptamine receptor 2B; test: Antagonist activity at 5HT2B receptor (unknown origin) at 10 uM by radioligand binding assay relative to control
[5] = molecular target: T3, 5-hydroxytryptamine receptor 2C (Homo sapiens, UniProt P28335); test: Antagonist activity at 5HT2C receptor (unknown origin) by radioligand binding assay
T3 sequence (P28335 whole entry): T2 sequence (whole entry)

[6] = molecular target: T1, 5-hydroxytryptamine receptor 2B; test: Agonist activity at 5-HT2B receptor (unknown origin) by calcium mobilization assay; type: functional
[7] = molecular target: T1, 5-hydroxytryptamine receptor 2B; test: Antagonist activity at 5-HT2B receptor (unknown origin) assessed as inhibition of 5HT-indued response by calcium mobilization assay; type: functional
Outline: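 Antagonist mode of the 5-HT2B calcium mobilization assay: 5-HT at 1.6 nM was challenged with various concentrations of test compound. Inhibition is expressed as pIC50.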

[8] = molecular target: T1, 5-hydroxytryptamine receptor 2B; test: Agonist activity at 5-HT2B receptor (unknown origin) assessed as maximal response at 10 uM by calcium mobilization assay relative to 3 nM 5-HT; type: functional
Outline: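 Calcium mobilization read-out of agonism at 5-HT2B, with 5-HT as the reference agonist. Potency is expressed as pEC50. Maximal response to test compound at 10 μM is expressed relative to the maximal response to 5-HT at 3.0 nM.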

T1 sequence (P41595 whole entry): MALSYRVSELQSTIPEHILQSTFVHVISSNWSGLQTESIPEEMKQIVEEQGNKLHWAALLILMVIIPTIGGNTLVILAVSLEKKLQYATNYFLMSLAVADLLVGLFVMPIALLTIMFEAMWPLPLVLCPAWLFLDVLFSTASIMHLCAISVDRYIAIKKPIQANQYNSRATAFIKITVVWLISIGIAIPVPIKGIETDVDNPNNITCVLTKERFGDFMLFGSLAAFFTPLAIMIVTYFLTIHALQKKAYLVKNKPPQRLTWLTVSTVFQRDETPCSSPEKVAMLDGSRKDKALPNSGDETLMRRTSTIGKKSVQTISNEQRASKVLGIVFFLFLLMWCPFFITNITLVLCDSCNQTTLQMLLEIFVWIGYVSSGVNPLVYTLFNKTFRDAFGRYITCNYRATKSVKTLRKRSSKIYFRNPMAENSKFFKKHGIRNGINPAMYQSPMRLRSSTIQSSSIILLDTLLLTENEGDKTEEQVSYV

Row | Compound | Ki [1] | inhibition ([2]; filed as antagonist) | inhibition [3] | inhibition ([4]; filed as antagonist) | Ki [5] | inhibition [2] | inhibition [4] | EC50 [6] | IC50 [7] | Rmax [8]
1 | O=c1cc(CCCc2cccc(F)c2)oc2cccc(O)c12 | 2510 nM | 44.4% | 8.4% | 52.7% |  |  |  |  |  | 
2 | Cc1cccc(CCCc2cc(=O)c3c(O)cccc3o2)c1 | 2000 nM | 59.4% | 14.4% | 57.7% | 3160 nM |  |  |  |  | 
3 | COc1cccc(CCCc2cc(=O)c3c(O)cccc3o2)c1 |  | 67.4% | 9.8% | 69.3% |  |  |  |  |  | 
4 | Cc1ccc(CCCc2cc(=O)c3c(O)cccc3o2)cc1 | 1580 nM | 51.2% | 17.2% | 50% | 3160 nM |  |  |  |  | 
5 | O=c1cc(CCCc2cccc(C(F)(F)F)c2)oc2cccc(O)c12 | 1000 nM | 43.5% | 8.7% | 65.8% |  |  |  |  |  | 
6 | O=c1cc(CCCc2cccc(Cl)c2)oc2cccc(O)c12 | 2000 nM | 44.8% | 13.9% | 61.7% |  |  |  |  |  | 
7 | O=c1cc(CCCc2ccc(OC(F)(F)F)cc2)oc2cccc(O)c12 |  |  | -5% |  |  | 32.6% | 35.3% |  |  | 
8 | O=c1cc(CCCc2ccc(C(F)(F)F)cc2)oc2cccc(O)c12 | 2510 nM |  | 19.5% | 50% |  | 36% |  |  |  | 
9 | O=c1cc(CCCc2ccc(Cl)cc2)oc2cccc(O)c12 | 2510 nM |  | 9.3% | 50.4% |  | 35.8% |  |  |  | 
10 | N#Cc1cccc(CCCc2cc(=O)c3c(O)cccc3o2)c1 | 79.4 nM |  | 7.2% | 91.1% |  | 15.5% |  | 501 nM | 6310 nM | 12%
11 | O=c1cc(CCCc2ccc(F)cc2)oc2cccc(O)c12 |  |  | 14.2% | 49.2% |  | 33.9% |  |  |  | 
12 | COc1ccc(CCCc2cc(=O)c3c(O)cccc3o2)cc1 |  | 87.9% | -1.6% | 75.3% |  |  |  |  |  | 
